Assay results as given in ChEMBL document CHEMBL1152936, “Human sialidase inhibitors: design, synthesis, and biological evaluation of 4-acetamido-5-acylamido-2-fluoro benzoic acids” (Bioorg Med Chem, 2009).
Activity calls are given as the source filed them. The calls are words filed in the database; no cut-off is given here.

Columns and labels:
[1] = target: Sialidase-1 (Homo sapiens) (UniProt Q99519); assay: Inhibition of human NEU1 transiently transfected in HEK293 cells at 1 mM by fluorimetric analysis; format: cell-based
How it was run: (§1)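 Enzyme source was the crude supernatant of homogenates from HEK-293 cells transiently transfected with a full-length human sialidase cDNA plasmid. The reaction contained 10–20 nmol substrate (4MU-Neu5Ac) as bound sialic acid, 0.2 mg BSA, sodium acetate pH 4.6 and 0.2 mg Triton X-100. It was incubated at 37 °C for 10–30 min, and released sialic acid was quantified. Inhibitors were tested at 1 mM and reported as percent inhibition.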

[2] = target: T1, Sialidase-3 (Homo sapiens) (UniProt Q9UQ49); assay: Inhibition of human NEU3 transiently transfected in HEK293 cells at 1 mM by fluorimetric analysis; format: cell-based; how it was run: as §1
T1 sequence (whole entry): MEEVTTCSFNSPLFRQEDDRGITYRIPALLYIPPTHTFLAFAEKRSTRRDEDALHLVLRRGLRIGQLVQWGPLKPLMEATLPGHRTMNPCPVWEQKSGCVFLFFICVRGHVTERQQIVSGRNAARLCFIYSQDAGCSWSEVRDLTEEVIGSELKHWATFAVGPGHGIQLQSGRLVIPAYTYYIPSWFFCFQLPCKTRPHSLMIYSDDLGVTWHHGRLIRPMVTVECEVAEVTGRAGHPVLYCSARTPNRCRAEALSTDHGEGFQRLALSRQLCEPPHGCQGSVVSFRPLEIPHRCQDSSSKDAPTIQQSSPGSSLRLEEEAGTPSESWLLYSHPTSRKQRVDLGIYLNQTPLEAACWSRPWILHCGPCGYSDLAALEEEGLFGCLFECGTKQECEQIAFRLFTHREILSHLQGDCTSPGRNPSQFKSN

[3] = target: T2, Sialidase-4 (Homo sapiens) (UniProt Q8WWR8); assay: Inhibition of human NEU4 transiently transfected in HEK293 cells at 1 mM by fluorimetric analysis; format: cell-based; how it was run: as §1
T2 sequence (whole entry): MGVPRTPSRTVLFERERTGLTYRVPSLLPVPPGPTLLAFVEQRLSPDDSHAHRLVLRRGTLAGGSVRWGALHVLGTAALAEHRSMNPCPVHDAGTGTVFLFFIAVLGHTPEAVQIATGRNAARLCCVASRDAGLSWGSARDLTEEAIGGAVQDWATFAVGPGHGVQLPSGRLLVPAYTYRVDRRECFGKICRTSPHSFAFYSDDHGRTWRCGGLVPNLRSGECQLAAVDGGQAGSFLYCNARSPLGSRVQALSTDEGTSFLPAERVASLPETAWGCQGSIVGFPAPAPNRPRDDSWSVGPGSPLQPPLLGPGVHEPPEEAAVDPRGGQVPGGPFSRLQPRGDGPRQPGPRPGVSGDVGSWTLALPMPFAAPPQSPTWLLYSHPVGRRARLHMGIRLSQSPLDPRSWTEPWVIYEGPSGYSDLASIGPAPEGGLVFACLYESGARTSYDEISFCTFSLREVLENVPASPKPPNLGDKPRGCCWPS

Sialidase-3 [4] = target: T3, Sialidase-3 (Homo sapiens, UniProt Q9UQ49); assay: Inhibition of human NEU3 transiently transfected in HEK293 cells by fluorimetric analysis; format: cell-based
T3 sequence (Q9UQ49 whole entry): T1 sequence (whole entry)
How it was run: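 The sialidase was the crude supernatant of homogenized HEK-293 cells transiently transfected with full-length human NEU3 cDNA. The mixture held 10–20 nmol 4MU-Neu5Ac as bound sialic acid, 0.2 mg BSA, sodium acetate pH 4.6 and 0.2 mg Triton X-100, run at 37 °C for 10–30 min. Released sialic acid was measured, and IC50 came from nonlinear regression of concentration–inhibition curves.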

Sialidase-4 = target: T4, Sialidase-4 (Homo sapiens, UniProt Q8WWR8); assay: Inhibition of human NEU4 transiently transfected in HEK293 cells by fluorimetric analysis
T4 sequence (Q8WWR8 whole entry): T2 sequence (whole entry)

Sialidase-3 [5] = target: T3, Sialidase-3; assay: Inhibition of human NEU3 transiently transfected in HEK293T cells by fluorimetric high-performance liquid chromatography; format: cell-based, HEK-293T
How it was run: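 Crude supernatant of homogenates from HEK-293 cells transiently transfected with full-length human sialidase cDNA. Reaction: 10–20 nmol substrate as bound sialic acid, 0.2 mg BSA, sodium acetate pH 4.6, 0.2 mg Triton X-100.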

CCCCC(=O)Nc1cc(C(=O)O)c(F)cc1NC(C)=O was tested, and the inhibition [1] was “inactive”, the inhibition [2] was 13% and the inhibition [3] was < 5%.

With CC(=O)Nc1cc(F)c(C(=O)O)cc1NC(=O)C1CCCC1 the inhibition [1] was “inactive”, the inhibition [2] was “inactive” and the inhibition [3] was “inactive”.

For CC(=O)Nc1cc(F)c(C(=O)O)cc1NC(=O)c1ccc2ccccc2c1, the inhibition [1] was “inactive”, the inhibition [2] was 8% and the inhibition [3] was 10%.

With CCC(C)C(=O)Nc1cc(C(=O)O)c(F)cc1NC(C)=O (stereo unspecified) the inhibition [1] was “inactive”, the inhibition [2] was “inactive” and the inhibition [3] was “inactive”.

CC(=O)Nc1cc(F)c(C(=O)O)cc1NC(=O)c1ccc(-c2ccccc2)cc1 was tested, and the inhibition [1] was “inactive”, the IC50 (Sialidase-3 [4]) was ≥ 5000 µM and the IC50 (Sialidase-4) was ≥ 5000 µM.

With CC(=O)Nc1cc(F)c(C(=O)O)cc1NC(=O)c1ccccc1 the inhibition [1] was “inactive”, the inhibition [2] was “inactive” and the inhibition [3] was “inactive”.

CC(=O)Nc1cc(F)c(C(=O)O)cc1NC(=O)C(C)C was tested, and the inhibition [1] was “inactive”, the inhibition [2] was “inactive” and the inhibition [3] was 11%.

In the case of CCCC(=O)Nc1cc(C(=O)O)c(F)cc1NC(C)=O, the inhibition [1] is reported as “inactive”, the inhibition [2] is reported as “inactive” and the inhibition [3] is reported as < 5%.

For CCC(CC)C(=O)Nc1cc(C(=O)O)c(F)cc1NC(C)=O, the inhibition [1] was “inactive”, the inhibition [2] was “inactive” and the inhibition [3] was < 5%.

For CC(=O)Nc1cc(F)c(C(=O)O)cc1NC(=O)C(C)(C)C, the inhibition [1] was “inactive”, the inhibition [2] was “inactive” and the inhibition [3] was < 5%.

For CC(=O)Nc1cc(F)c(C(=O)O)cc1NC(=O)C1CCCCC1, the inhibition [1] was “inactive”, the inhibition [2] was “inactive” and the inhibition [3] was 6%.

CC(=O)Nc1cc(F)c(C(=O)O)cc1NC(=O)C1CC1 was tested, and the inhibition [1] was “inactive”, the inhibition [2] was “inactive” and the inhibition [3] was “inactive”.

With CC(=O)Nc1cc(F)c(C(=O)O)cc1NC(C)=O the inhibition [1] was “inactive”, the inhibition [2] was 23% and the IC50 (Sialidase-3 [4]) was > 2000 µM. It also gave an inhibition [3] of 8%.

An IC50 (Sialidase-3 [5]) of 60 µM was found for CC(=O)N[C@H]1[C@H]([C@H](O)[C@H](O)CO)OC(C(=O)O)=C[C@@H]1O [NEU5AC2EN] in this work.
